Test results as given in publication PMC8212730 (Clinical and Translational Science, 2021).
Like-named read-outs stand apart in the source and are kept apart here.

Key:
CYP2B6 = settings: cited from earlier work
[1] = cited from earlier work; for Median time to maximal concentration range: across dose range
[2] = healthy participants; strong CYP3A4 inhibitor itraconazole; cited from earlier work
[3] = Final population PK model of ivosidenib; assay type: in vivo, human
[4] = single dose 500 mg; cited from earlier work
[5] = patients with AML after multiple doses of ivosidenib; PBPK model; cited from earlier work
mIDH1 R/R AML = settings: 500 mg q.d., cited from earlier work
[6] = tested on: corrected QT interval (QTcF); test: Concentration-corrected QT; assay type: in vivo, human
Outline: (§1)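 Patients on ivosidenib 500 mg q.d. had triplicate ECGs with time-matched plasma samples, pooled with two other phase I studies (solid tumours, healthy volunteers): 171 patients, 1203 measurements. Plasma drug was measured by LC-MS/MS. A linear mixed-effects model had population intercept and slope with bivariate-normal between-subject variability. Covariates were selected stepwise (likelihood ratio, 0.05). ΔQTcF and 90% CI were predicted at geometric mean Cmax. Fridericia and Bazett corrections were compared.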

[7] = Concentration-corrected QT; assay type: in vivo, human; settings: human, plasma, oral, 500 mg
Outline: as §1

CYP2C8 = settings: cited from earlier work
CYP2C9 = settings: in vitro; cited from earlier work
Exposure-safety analysis = assay type: in vivo, human
R/R AML = test: Exposure-efficacy analysis; assay type: in vivo, human
Outline: (§2)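 Plasma drug was measured by LC-MS/MS (ranges 1–1000 and 50–50,000 ng/ml). Data were fitted with a two-compartment population PK model with first-order absorption and elimination. Individual empirical Bayes estimates gave steady-state AUC per patient from the nominal q.d. dose. AUCss was related to CR, CR/CRh, overall response and non-CR/CRh response by logistic regression and Kaplan-Meier plots.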

[8] = Exposure-efficacy analysis; assay type: in vivo, human; settings: human, plasma, oral, AUCss range of quartile
Outline: as §2

human CYP3A4 = settings: cited from earlier work
[9] = human plasma; ref not given; cited from earlier work
[10] = final population PK model, derived from steady-state parameters and fold changes
[11] = final population PK model, single dose to steady state

For `N#Cc1ccnc(N2C(=O)CC[C@H]2C(=O)N(c2cncc(F)c2)[C@H](C(=O)NC2CC(F)(F)C2)c2ccccc2Cl)c1` [ivosidenib], the “Contribution to metabolism of ivosidenib” value (CYP2B6) is listed as “minor contributions”, the Inducer status (CYP2B6; in vitro) is listed as “may also be an inducer” and the Half-life ([1]; after a single dose) is listed as 72 to 138 h. The “Time to steady state” value ([1]; daily dosing) was no more than 14 days, the “Median time to maximal concentration range” value ([1]; multiple dosing) was 1.9 to 4.0 h and the “Median time to maximal concentration range” value ([1]; single dose administration) was 2.4 to 5.5 h. For the same molecule, the “Change in plasma AUC with itraconazole” value [2] was 1.69 fold, the “Dose proportionality of exposure” value ([3]; 100 mg b.i.d. and 300-1200 mg q.d.) was “slightly less than dose proportional” and the “Predicted Cmax in the typical patient” value ([3]; 500 mg q.d., steady state, albumin 37 g/L, weight 74.2 kg, no CYP3A4 inhibitor) was 4827 ng/mL. The “Reduction in ivosidenib CL/F” value ([3]; concomitant fluconazole) was 41%, the “Reduction in ivosidenib CL/F” value ([3]; concomitant posaconazole) was 35% and the “Reduction in ivosidenib CL/F” value ([3]; concomitant voriconazole) was 36%. The “Effect of concomitant pantoprazole or famotidine on CL/F” value ([3]; covariate analysis) was “did not affect”, the “Impact of mild CYP3A4 inhibitors” value ([3]; covariate analysis) was “minimal” and the “Correlation between CL/F and hepatic function indicators” value ([3]; covariate analysis, patients with mild hepatic impairment) was “no correlation”. The “Albumin ratio-CL/F exponent” value ([3]; final population PK model) was 0.99, the “Albumin ratio-Vc/F exponent” value ([3]; final population PK model) was 1.1 and the “Baseline albumin-Vc/F exponent” value ([3]; final population PK model) was 0.73. The “Decrease in relative bioavailability from single dose to steady state” value ([3]; final population PK model) was 2 fold, the “Fold change in CL with mild CYP3A inhibitors” value ([3]; final population PK model) was 1.04 and the “Fold change in CL with other moderate/strong CYP3A inhibitors” value ([3]; final population PK model) was 0.92. For the same molecule, the “Increase in exposure with a doubling of dose” value ([3]; final population PK model) was ~ 40%, the “Steady-state Q/F” value ([3]; final population PK model) was 15.8 L/h and the “Steady-state Vc/F” value ([3]; final population PK model) was 234 L. The “Steady-state Vp/F” value ([3]; final population PK model) was 151 L, the “Tlag (zero-order release duration, lag-time)” value ([3]; final population PK model) was 0.27 h and the “ka (first-order absorption rate constant)” value ([3]; final population PK model) was 1.38 h⁻¹. The Wt-Vc/F exponent ([3]; final population PK model, baseline body weight) was 0.92, the “Fold change in CL with fluconazole” value ([3]; final population PK model, concomitant fluconazole) was 0.59 and the “Fold change in CL with posaconazole” value ([3]; final population PK model, concomitant posaconazole) was 0.65. The “Fold change in CL with voriconazole” value ([3]; final population PK model, concomitant voriconazole) was 0.64, the “First-dose CL/F” value [3, 10] was 1.63 L/h and the “First-dose Q/F” value [3, 10] was 4.8 L/h. For the same molecule, the “First-dose Vc/F” value [3, 10] was 71 L, the “First-dose Vp/F” value [3, 10] was 46 L and the “Steady-state CL/F” value ([3]; final population PK model, oral, patients with mIDH1 advanced hematologic malignancies) was 5.39 L/h. For the same molecule, the “Steady-state fold change in CL” value [3, 11] was 1.66, the “Steady-state fold change in Frel” value [3, 11] was 0.5 and the “Effect of time-varying albumin changes on plasma exposure” value ([3]; human, in vivo) was “less than 20%”. The “Increase in AUCss” value ([3]; moderate/strong CYP3A4 inhibitors) was 60%, the “Effect of mild/moderate hepatic impairment on ivosidenib exposure” value [4] was “did not lead to clinically relevant changes in ivosidenib exposure” and the “Predicted change in plasma AUC in the presence of itraconazole” value [5] was 1.44 fold. For the same molecule, the “Rate of CR plus CRh” value (mIDH1 R/R AML; 174 patients with mIDH1 R/R AML) was 32.8%, the “Median duration of CR/CRh” value (mIDH1 R/R AML) was 8.2 months and the “Median time to CR/CRh response” value (mIDH1 R/R AML) was 2 months. For the same molecule, the “Predicted ΔQTcF” value ([6]; at 6551 ng/ml, geometric mean Cmax for 500 mg q.d.) was 17.2 ms, the “Relationship between ΔQTcF and ivosidenib concentration” value ([6]; in vivo) was “significant direct relationship” and the “Increase of ΔQTcF with plasma ivosidenib concentration (slope)” value ([6]; linear mixed-effects model) was 0.00258 msec/(ng/ml). For the same molecule, the Cmax [7] was 6550 ng/mL, the “Contribution to metabolism of ivosidenib” value (CYP2C8) was “minor contributions” and the Inducer status (CYP2C8; in vitro) was “may also be an inducer”. The Inducer status (CYP2C9) was “may also be an inducer”, the “Incidence of new or worsening all grade ALT” value (Exposure-safety analysis; 253 patients) was 15% and the “Association between incidence of events for all safety end points and AUCss” value (Exposure-safety analysis; logistic regression) was “no association”. For the same molecule, the “Incidence of CR (complete remission)” value (R/R AML; AUCss quartile 1) was 11 (22%) n, the “Incidence of CR/CRh” value (R/R AML; AUCss quartile 1) was 17 (33%) n and the “Incidence of OR (overall response)” value (R/R AML; AUCss quartile 1) was 20 (39%) n. For the same molecule, the “Incidence of CR (complete remission)” value (R/R AML; AUCss quartile 2) was 12 (24%) n, the “Incidence of CR/CRh” value (R/R AML; AUCss quartile 2) was 15 (30%) n and the “Incidence of OR (overall response)” value (R/R AML; AUCss quartile 2) was 18 (36%) n. For the same molecule, the “Incidence of CR (complete remission)” value (R/R AML; AUCss quartile 3) was 9 (18%) n, the “Incidence of CR/CRh” value (R/R AML; AUCss quartile 3) was 12 (24%) n and the “Incidence of OR (overall response)” value (R/R AML; AUCss quartile 3) was 18 (36%) n. The “Incidence of CR (complete remission)” value (R/R AML; AUCss quartile 4) was 11 (22%) n, the “Incidence of CR/CRh” value (R/R AML; AUCss quartile 4) was 15 (30%) n and the “Incidence of OR (overall response)” value (R/R AML; AUCss quartile 4) was 19 (38%) n. For the same molecule, the “Association between nominal AUCss and probability of clinical response” value (R/R AML; logistic regression) was “minimal”, the “Patients with OR” value (R/R AML; of 201 patients with R/R AML) was 75 patients and the “Patients with non-CR/CRh response” value (R/R AML; of 201 patients with R/R AML) was 16 patients. It also gave an AUC ([8]; AUCss quartile 1, 51 patients) of 40.9 to 93.1 µg·h/mL, an AUC ([8]; AUCss quartile 2, 50 patients) of 93.4 to 122 µg·h/mL and an AUC ([8]; AUCss quartile 3, 50 patients) of 124 to 170 µg·h/mL. For the same molecule, the AUC ([8]; AUCss quartile 4, 50 patients) was 171 to 361 µg·h/mL, the “Contribution to metabolism of ivosidenib” value (human CYP3A4; CYP3A4) was “major metabolism pathway” and the Inducer status (human CYP3A4; in vitro, human CYP3A4) was “inducer”. For the same molecule, the Substrate status (human CYP3A4; in vitro, human CYP3A4) was “substrate” and the Protein bound [9] was ~ 90%.
